ChEMBL document CHEMBL1938274, “Discovery of potent and specific CXCR3 antagonists” (Bioorg Med Chem Lett, 2012)

Each compound was assayed on PBL (assay: Toxicity in human PBL assessed as chromosomal aberrations at 7.81 to 1000 ug/mL).
Assay type: cell-based; call rule not given here
Procedure, shortened: (§1)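 Cultured human peripheral blood lymphocytes exposed at 7.81–1000 μg/mL, with and without S9 metabolic activation; chromosomal aberrations scored.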

Compound	Activity
CCS(=O)(=O)CCN(C(=O)Cc1ccc(C(F)(F)F)c(F)c1)[C@H](C)c1nc2ncccc2c(=O)n1-c1ccc(Cl)cc1	Non-toxic
CCS(=O)(=O)CCN(C(=O)Cc1ccc(F)c(C(F)(F)F)c1)[C@H](C)c1nc2ncccc2c(=O)n1-c1ccc(F)cc1	Non-toxic
C[C@H](c1nc2ncccc2c(=O)n1-c1ccc(F)cc1)N(CC1CCS(=O)(=O)CC1)C(=O)Cc1ccc(C(F)(F)F)c(F)c1	Non-toxic
CCS(=O)(=O)CCN(C(=O)Cc1ccc(F)c(C(F)(F)F)c1)[C@H](C)c1nc2ccccn2c(=O)c1-c1ccc(C#N)cc1	Toxic
CCS(=O)(=O)CCN(C(=O)Cc1ccc(C(F)(F)F)c(F)c1)[C@H](C)c1nc2ncccc2c(=O)n1-c1ccc(C#N)cc1	Toxic

The compounds below were run against T1, C-X-C chemokine receptor type 3 (Homo sapiens, UniProt P49682) (assay: Displacement of [125I]-IP-10 from CXCR3 in presence of 100% human serum).
T1 sequence (P49682 whole entry): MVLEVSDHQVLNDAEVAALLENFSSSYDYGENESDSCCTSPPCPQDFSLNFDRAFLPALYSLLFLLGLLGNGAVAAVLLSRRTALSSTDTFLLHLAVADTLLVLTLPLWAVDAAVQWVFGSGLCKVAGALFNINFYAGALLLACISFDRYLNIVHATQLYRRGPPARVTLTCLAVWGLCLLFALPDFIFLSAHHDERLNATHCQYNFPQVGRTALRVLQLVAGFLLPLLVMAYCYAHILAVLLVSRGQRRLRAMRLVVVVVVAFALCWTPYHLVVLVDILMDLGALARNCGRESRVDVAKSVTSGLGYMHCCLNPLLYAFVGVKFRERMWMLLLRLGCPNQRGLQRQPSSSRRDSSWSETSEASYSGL

IC50	Compound
21 nM	CCS(=O)(=O)CCN(C(=O)Cc1ccc(C(F)(F)F)c(F)c1)[C@H](C)c1nc2ncccc2c(=O)n1-c1ccc(Cl)cc1
50 nM	CCS(=O)(=O)CCN(C(=O)Cc1ccc(F)c(C(F)(F)F)c1)[C@H](C)c1nc2ncccc2c(=O)n1-c1ccc(F)cc1
22 nM	C[C@H](c1nc2ncccc2c(=O)n1-c1ccc(F)cc1)N(CC1CCS(=O)(=O)CC1)C(=O)Cc1ccc(C(F)(F)F)c(F)c1

Further lines, the compound ahead of its results:

Compound	IC50
CCOc1ccc(-n2c([C@@H](C)N(Cc3ccc[n+]([O-])c3)C(=O)Cc3ccc(OC(F)(F)F)cc3)nc3ncccc3c2=O)cc1	14 nM
C[C@H](c1nc2ncccc2c(=O)n1-c1ccc(O)cc1)N(Cc1cccnc1)C(=O)Cc1ccc(OC(F)(F)F)cc1	4.1 nM

What follows are compounds tested on PBL (assay: Toxicity in human PBL assessed as chromosomal aberrations at 7.81 to 1000 ug/mL in the presence of S9).
Assay type: cell-based
Procedure, shortened: as §1

Compound	Activity
CCS(=O)(=O)CCN(C(=O)Cc1ccc(C(F)(F)F)c(F)c1)[C@H](C)c1nc2ncccc2c(=O)n1-c1ccc(Cl)cc1	Non-toxic
CCS(=O)(=O)CCN(C(=O)Cc1ccc(F)c(C(F)(F)F)c1)[C@H](C)c1nc2ncccc2c(=O)n1-c1ccc(F)cc1	Non-toxic
C[C@H](c1nc2ncccc2c(=O)n1-c1ccc(F)cc1)N(CC1CCS(=O)(=O)CC1)C(=O)Cc1ccc(C(F)(F)F)c(F)c1	Non-toxic
CCS(=O)(=O)CCN(C(=O)Cc1ccc(F)c(C(F)(F)F)c1)[C@H](C)c1nc2ccccn2c(=O)c1-c1ccc(C#N)cc1	Toxic
CCS(=O)(=O)CCN(C(=O)Cc1ccc(C(F)(F)F)c(F)c1)[C@H](C)c1nc2ncccc2c(=O)n1-c1ccc(C#N)cc1	Toxic

The compounds below were run against T1, C-X-C chemokine receptor type 3 (assay: Displacement of [125I]-IP-10 from CXCR3).

IC50	Compound
7 nM	CCS(=O)(=O)CCN(C(=O)Cc1ccc(C(F)(F)F)c(F)c1)[C@H](C)c1nc2ncccc2c(=O)n1-c1ccc(Cl)cc1
42 nM	CCS(=O)(=O)CCN(C(=O)Cc1ccc(F)c(C(F)(F)F)c1)[C@H](C)c1nc2ncccc2c(=O)n1-c1ccc(F)cc1
7 nM	C[C@H](c1nc2ncccc2c(=O)n1-c1ccc(F)cc1)N(CC1CCS(=O)(=O)CC1)C(=O)Cc1ccc(C(F)(F)F)c(F)c1

More lines, now with the values behind:

Compound	IC50
CCOc1ccc(-n2c([C@@H](C)N(Cc3ccc[n+]([O-])c3)C(=O)Cc3ccc(OC(F)(F)F)cc3)nc3ncccc3c2=O)cc1	7 nM
C[C@H](c1nc2ncccc2c(=O)n1-c1ccc(O)cc1)N(Cc1cccnc1)C(=O)Cc1ccc(OC(F)(F)F)cc1	816 nM

What follows are compounds tested against Cytochrome P450 3A4 (Homo sapiens, UniProt P08684) (assay: Time dependent inhibition of CYP3A4).
Assay type: ADME

Chain of Cytochrome P450 3A4 (P08684 whole entry): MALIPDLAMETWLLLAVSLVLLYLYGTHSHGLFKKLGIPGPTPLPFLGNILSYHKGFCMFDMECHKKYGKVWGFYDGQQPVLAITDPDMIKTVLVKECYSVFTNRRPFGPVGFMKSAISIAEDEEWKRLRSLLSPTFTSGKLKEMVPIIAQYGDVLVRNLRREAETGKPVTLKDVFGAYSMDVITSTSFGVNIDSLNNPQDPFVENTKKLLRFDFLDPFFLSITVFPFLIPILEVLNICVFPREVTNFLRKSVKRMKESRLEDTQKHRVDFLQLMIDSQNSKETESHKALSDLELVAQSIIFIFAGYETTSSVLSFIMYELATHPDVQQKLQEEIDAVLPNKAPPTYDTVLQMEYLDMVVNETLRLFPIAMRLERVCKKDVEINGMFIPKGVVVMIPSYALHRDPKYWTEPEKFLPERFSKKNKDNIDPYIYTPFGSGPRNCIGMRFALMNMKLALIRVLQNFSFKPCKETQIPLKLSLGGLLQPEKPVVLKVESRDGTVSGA

TDI	Compound
Not Active	CCOc1ccc(-n2c([C@@H](C)N(CCS(=O)(=O)CC)C(=O)Cc3ccc(F)c(C(F)(F)F)c3)nc3ncccc3c2=O)cc1
Not Active	CCOc1ccc(-c2c([C@@H](C)N(CCS(=O)(=O)CC)C(=O)Cc3ccc(F)c(C(F)(F)F)c3)nc3ccccn3c2=O)cc1
Active	CCS(=O)(=O)CCN(C(=O)Cc1ccc(F)c(C(F)(F)F)c1)[C@H](C)c1nc2ccccn2c(=O)c1-c1ccc(O)cc1
Not Active	CCOc1ccc(-c2c([C@@H](C)N(CCS(=O)(=O)CC)C(=O)Cc3ccc(F)c(C(F)(F)F)c3)nc3ncccn23)cc1
Active	CCS(=O)(=O)CCN(C(=O)Cc1ccc(F)c(C(F)(F)F)c1)[C@H](C)c1nc2ncccn2c1-c1ccc(O)cc1
